Test results taken from ChEMBL document CHEMBL4350968, “Structure Guided Design, Synthesis, and Biological Evaluation of Novel Benzosuberene Analogues as Inhibitors of Tubulin Polymerization” (J Med Chem, 2019).
Calls of active or inactive are those of the source. No cut-off for these calls is given here.

Legend:
SK-OV-3 = assay: Cytotoxicity against human SKOV3 cells assessed as growth inhibition measured after 48 hrs by SRB assay; format: functional; conditions: SK-OV-3, 48 h
DU-145 = assay: Cytotoxicity against human DU145 cells assessed as growth inhibition measured after 48 hrs by SRB assay; format: functional; conditions: DU-145, 48 h
Tubulin = Tubulin (Bos taurus, UniProt Q6B856+Q862L2+Q862F3); assay: Inhibition of bovine brain tubulin polymerization preincubated for 15 mins followed by GTP addition and measured for 20 mins by turbidimetry-based spectrophotometric method
Procedure, shortened: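 Mixtures held 10 µM purified bovine brain tubulin, 0.8 M monosodium glutamate pH 6.6, 4% DMSO and varied compound concentrations. These were preincubated 15 min at 30 °C without GTP, then chilled to 0 °C, and GTP was added to 0.4 mM final. Temperature was raised to 30 °C and turbidity followed at 350 nm for 20 min.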

NCI-H460 = assay: Cytotoxicity against human NCI-H460 cells assessed as growth inhibition measured after 48 hrs by SRB assay; format: functional; conditions: NCI-H460, 48 h
Tubulin (Homo sapiens) [1] = molecular target: T1, Tubulin (Homo sapiens) (UniProt P68371+Q9H4B7+P0DPH7+P68366+Q13509+Q71U36+P04350+Q3ZCM7+P07437+P68363+Q9BQE3+Q6PEY2+Q13885+Q9BVA1+Q9BUF5); assay: Inhibition of [3H]colchicine binding to tubulin (unknown origin) at 5 uM measured after 10 mins by beckman scintillation counting method relative to control; format: protein-complex assay
Procedure, shortened: (§1)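 Each 0.1 mL mix held 1.0 µM tubulin, 5.0 µM [3H]colchicine, 5% DMSO and compound at 1.0 or 5.0 µM. Stabilising components were 1.0 M monosodium glutamate pH 6.6, 0.5 mg/mL BSA, 0.1 M glucose-1-phosphate, 1.0 mM MgCl2 and 1.0 mM GTP. After 10 min at 37 °C, reactions were stopped with ice-cold water and filtered on DEAE-cellulose. Bound label was counted and percent inhibition taken versus no-inhibitor samples, correcting for filter binding without tubulin.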

Tubulin (Homo sapiens) [2] = molecular target: T1, Tubulin (Homo sapiens); assay: Inhibition of [3H]colchicine binding to tubulin (unknown origin) at 1 uM measured after 10 mins by beckman scintillation counting method relative to control; format: protein-complex assay; procedure, shortened: as §1
Tubulin (Homo sapiens) [3] = molecular target: T1, Tubulin (Homo sapiens); assay: Inhibition of [3H]colchicine binding to tubulin (unknown origin) at 0.5 uM measured after 10 mins by beckman scintillation counting method relative to control; format: protein-complex assay
PC-3 [4] = assay: Induction of vascular damage in human PC3 cells harboring DAB2IP-luc xenografted in Copenhagen rat assessed as reduction in light emission at 10 mg/kg, ip measured after 4 to 24 hrs by Bioluminescence imaging analysis; format: functional, organism-based
Procedure, shortened: (§2)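 Male Copenhagen rats (about 6 weeks old, 100-120 g) were implanted s.c. in the right thigh with 5 X 10⁵ PC3-DAB2IP-luc cells in 30% Matrigel. Tumors were at least 1 cm in diameter before treatment. Prodrug in saline (25 mg/mL) was given IP, one rat per regimen. Under isoflurane, 120 mg/kg D-luciferin was injected s.c. fresh at baseline, 4 h and 24 h. Tumor ROI light emission was followed over about 30 min.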

PC-3 [5] = assay: Induction of vascular damage in human PC3 cells harboring DAB2IP-luc xenografted in Copenhagen rat assessed as reduction in light emission at 10 mg/kg, ip administered 24 hrs prior to 40 mg/kg, ip dosing for 4 hrs followed by CA4P dosing at 30 mg/kg, ip and measured after 4 to 24 hrs by bioluminescence imaging analysis; format: functional, organism-based; procedure, shortened: as §2
PC-3 [6] = assay: Induction of vascular damage in human PC3 cells harboring DAB2IP-luc xenografted in Copenhagen rat assessed as reduction in light emission at 10 mg/kg, ip administered 6 hrs prior to 40 mg/kg, ip dosing and measured after 24 hrs by bioluminescence imaging analysis; format: functional, organism-based; procedure, shortened: as §2
PC-3 [7] = assay: Induction of vascular damage in human PC3 cells harboring DAB2IP-luc xenografted in Copenhagen rat assessed as reduction in light emission at 40 mg/kg, ip measured after 24 to 48 hrs by Bioluminescence imaging analysis; format: functional, organism-based; procedure, shortened: as §2
PC-3 [8] = assay: Induction of vascular damage in human PC3 cells harboring DAB2IP-luc xenografted in Copenhagen rat assessed as reduction in light emission at 40 mg/kg, ip measured after 4 hrs by Bioluminescence imaging analysis; format: functional, organism-based; procedure, shortened: as §2
[9] = Toxicity in Copenhagen rat xenografted with human PC3 cells harboring DAB2IP-luc at 80 mg/kg, ip measured after 4 to 24 hrs; format: organism-based; conditions: in vivo
PC-3 [10] = assay: Induction of vascular damage in human PC3 cells harboring DAB2IP-luc xenografted in Copenhagen rat assessed as reduction in light emission at 10 mg/kg, ip administered 6 hrs prior to 40 mg/kg, ip dosing and measured after 4 hrs by bioluminescence imaging analysis relative to control; format: functional; parameters: scale not given: the % may be the effect or the level left; procedure, shortened: as §2
PC-3 [11] = assay: Induction of vascular damage in human PC3 cells harboring DAB2IP-luc xenografted in Copenhagen rat assessed as reduction in light emission at 80 mg/kg, ip measured after 4 to 24 hrs by Bioluminescence imaging analysis; format: functional, organism-based; procedure, shortened: as §2
[12] = Toxicity in Copenhagen rat xenografted with human PC3 cells harboring DAB2IP-luc at 40 mg/kg, ip measured after 48 hrs; format: organism-based; conditions: in vivo
Tubulin (Homo sapiens) [13] = molecular target: T1, Tubulin (Homo sapiens); assay: Inhibition of [3H]colchicine binding to tubulin (unknown origin) measured after 10 mins by beckman scintillation counting method relative to control; format: protein-complex assay
Procedure, shortened: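 The 0.1 mL mix held 1.0 µM tubulin, 5.0 µM [3H]colchicine, 5% DMSO and compound at 1.0 or 5.0 µM. It also held 1.0 M monosodium glutamate (pH 6.6), 0.5 mg/mL BSA, 0.1 M glucose-1-phosphate, 1.0 mM MgCl2 and 1.0 mM GTP. After 10 min at 37 °C the reaction was stopped on ice, the mix filtered through DEAE-cellulose and counted. Percent inhibition was taken against the no-inhibitor control, corrected for label bound without tubulin.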

| Compound | GI50 (SK-OV-3) | GI50 (DU-145) | IC50 (Tubulin) | GI50 (NCI-H460) | inhibition (Tubulin (Homo sapiens) [1]) | further results |
| --- | --- | --- | --- | --- | --- | --- |
| COc1ccc2c(c1O)CCCC(O)C2(O)c1cc(OC)c(OC)c(OC)c1 (stereo not given) | 3030 nM | 4040 nM | > 20000 nM | 3860 nM | 0% |  |
| COc1cc(C2(O)C=CCCc3c2ccc(OC)c3OC)cc(OC)c1OC (stereo not given) | 27200 nM | 26000 nM | > 20000 nM | 70500 nM | 0% |  |
| COc1ccc2c(c1C)CCCC(Br)=C2c1cc(OC)c(OC)c(OC)c1 | 312 nM | 423 nM | 4900 nM | 449 nM |  | inhibition (Tubulin (Homo sapiens) [2]): 35% |
| COc1ccc2c(c1O)CC=CC=C2c1cc(OC)c(OC)c(OC)c1 |  |  | 480 nM | 58.1 nM | 95% | inhibition (Tubulin (Homo sapiens) [3]): 68% |
| COc1ccc(/C=C\c2cc(OC)c(OC)c(OC)c2)cc1OP(=O)(O)O [FOSBRETABULIN DISODIUM] | 1.19 nM | 3.23 nM |  | 1.94 nM |  |  |
| COc1ccc2c(c1O)CCCCC2(O)c1cc(OC)c(OC)c(OC)c1 (stereo not given) | 394 nM | 33 nM | > 20000 nM | 173 nM |  |  |
| COc1ccc2c(c1O)CCC(NC(C)=O)C=C2c1cc(OC)c(OC)c(OC)c1 (stereo not given) |  | 1200 nM |  | 334 nM | 0.4% |  |
| COc1cccc2c1C(=O)c1c(O)c3c(c(O)c1C2=O)C[C@@](O)(C(=O)CO)C[C@@H]3O[C@H]1C[C@H](N)[C@H](O)[C@H](C)O1 [DOXORUBICIN] | 78.9 nM | 134 nM |  | 123 nM |  |  |
| COc1ccc2c(c1CO)CCCC=C2c1cc(OC)c(OC)c(OC)c1 |  |  | 630 nM | 62.8 nM | 76% |  |
| COc1ccc2c(c1O)CCCC(=O)C2(O)c1cc(OC)c(OC)c(OC)c1 (stereo not given) | 31.4 nM | 141 nM | 1200 nM | 47.6 nM | 72% |  |
| COc1ccc2c(c1O)CCCC(Br)=C2c1cc(OC)c(OC)c(OC)c1 | 22.1 nM | 36.2 nM | 390 nM | 35.3 nM | 88% |  |
| COc1cc(C2=CCCCc3c2ccc(OC)c3OCCO)cc(OC)c1OC | 3220 nM | 3760 nM | > 20000 nM | 855 nM |  |  |
| COc1cc(C2=CC=CCc3c2ccc(OC)c3OP(=O)([O-])[O-])cc(OC)c1OC.[Na+].[Na+] |  |  | 16000 nM | 29.1 nM | 45% | Activity (PC-3 [4]): inactive; Activity (PC-3 [5]): Active; Activity (PC-3 [6]): inactive; Activity (PC-3 [7]): inactive; Activity (PC-3 [8]): Active; Activity [9]: Non-Toxic; Activity (PC-3 [10]): 95%; Activity (PC-3 [11]): inactive; Activity [12]: Non-Toxic |
| COc1ccc(/C=C\c2cc(OC)c(OC)c(OC)c2)cc1O [COMBRETASTATIN A4] | 4.55 nM | 3.27 nM |  | 2.23 nM |  |  |
| COc1ccc2c(c1O)CCCC=C2c1cc(OC)c(OC)c(OC)c1 |  |  | 850 nM |  | 95% | inhibition (Tubulin (Homo sapiens) [2]): 73% |
| COc1cc(C2=CC(O)CCc3c2ccc(OC)c3OC)cc(OC)c1OC (stereo not given) | 263 nM | 439 nM | 3800 nM | 432 nM | 28% |  |
| COc1ccc2c(c1C#N)CCC=C2c1cc(OC)c(OC)c(OC)c1 | 38.4 nM | 25.2 nM | 370 nM | 60.5 nM | 73% |  |
| COCCOCCOc1c(OC)ccc2c1CCCC=C2c1cc(OC)c(OC)c(OC)c1 | 6520 nM | 5660 nM | > 20000 nM | 1900 nM |  |  |
| CC(=O)O[C@H]1C(=O)[C@@]2(C)[C@H]([C@H](OC(=O)c3ccccc3)[C@]3(O)C[C@H](OC(=O)[C@H](O)[C@@H](NC(=O)c4ccccc4)c4ccccc4)C(C)=C1C3(C)C)[C@]1(OC(C)=O)CO[C@@H]1C[C@@H]2O [PACLITAXEL] | 1.34 nM | 1.47 nM |  | 1.76 nM |  | inhibition (Tubulin (Homo sapiens) [13]): inactive |
| COc1cc(C2CCc3c(ccc(OC)c3OC)C(=O)C2)cc(OC)c1OC (stereo not given) | 5770 nM | 4450 nM | > 20000 nM | 2000 nM | 0% |  |
| COc1ccc2c(c1C#N)CCCC=C2c1cc(OC)c(OC)c(OC)c1 | 64.8 nM | 860 nM | 1100 nM | 434 nM | 62% |  |
| COc1ccc2c(c1C=O)CCCC=C2c1cc(OC)c(OC)c(OC)c1 | 57.2 nM | 40.2 nM | 3200 nM | 84.7 nM | 61% |  |
| CCOC(=O)c1c(OC)ccc2c1CCCC=C2c1cc(OC)c(OC)c(OC)c1 | 299 nM | 631 nM | 1000 nM | 353 nM | 47% |  |
